Assay results published in ChEMBL document CHEMBL3856275, “Discovery of Second Generation Reversible Covalent DPP1 Inhibitors Leading to an Oxazepane Amidoacetonitrile Based Clinical Candidate (AZD7986)” (J Med Chem, 2016).
Values after ≈ are worked out from the molar mass of the structure shown. Values belong to the compound of their own block, whether it stands above or below them.

Columns and labels:
physchem [1] = conditions: octanol/water, pH 7.4
Dipeptidyl peptidase 1 [2] = molecular target: T1, Dipeptidyl peptidase 1 (Homo sapiens, UniProt P53634); test: Inhibition of human recombinant DPP1 using Gly-Arg-AMC as substrate preincubated for 30 mins followed by substrate addition by fluorometric assay
T1 sequence (P53634 25-134 limits assumed): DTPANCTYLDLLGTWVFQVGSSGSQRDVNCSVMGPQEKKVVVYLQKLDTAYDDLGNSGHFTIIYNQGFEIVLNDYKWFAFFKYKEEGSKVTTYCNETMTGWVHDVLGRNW
T1 sequence (P53634 231-394 limits assumed): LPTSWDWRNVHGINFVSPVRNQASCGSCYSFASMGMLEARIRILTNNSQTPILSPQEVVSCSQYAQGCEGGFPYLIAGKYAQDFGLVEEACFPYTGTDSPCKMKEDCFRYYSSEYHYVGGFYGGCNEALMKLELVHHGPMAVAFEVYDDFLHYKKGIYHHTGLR
T1 sequence (P53634 395-463 limits assumed): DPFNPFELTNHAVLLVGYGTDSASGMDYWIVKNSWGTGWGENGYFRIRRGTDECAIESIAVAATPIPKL
In short: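 Isolated human recombinant DPP1 was run in a fluorometric assay in piperazine-based buffer. Compound was pre-incubated with enzyme for 30 min at rt, then Gly-Arg-AMC dipeptide substrate was added. Data were curve-fitted to give pIC50, as the mean of at least two experiments.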

Dipeptidyl peptidase 1 [3] = molecular target: T1, Dipeptidyl peptidase 1; test: Inhibition of DPP1 in human U937 cells using Gly-Phe-AFC as substrate preincubated for 60 mins followed by substrate addition by fluorescence assay; type: cell-based, U-937
[4] = Half life in Sprague-Dawley rat at 1 mg/kg, iv or 3 mg/kg, po; type: ADME, organism-based; conditions: in vivo
[5] = Intrinsic clearance in human liver microsomes at 1 uM after 5 to 40 mins by LC-MS/MS method; type: ADME; conditions: read-out: CLH
[6] = Clearance in Sprague-Dawley rat at 1 mg/kg, iv or 3 mg/kg, po; type: ADME, organism-based; conditions: in vivo
[7] = Volume of distribution at steady state in Sprague-Dawley rat at 1 mg/kg, iv or 3 mg/kg, po; type: ADME, organism-based; conditions: in vivo, read-out: Vdss
[8] = Apparent permeability across apical to basolateral side in human Caco2 cells at 10 uM after 1 hr by LC-MS method; conditions: Caco-2
[9] = Intrinsic clearance in human hepatocytes assessed per 10^6 cells at 1 uM after 10 to 90 mins by LC-MS/MS method; type: ADME, cell-based, Hepatocyte
[10] = Protein binding in human plasma at 10 uM after 6 hrs by LC-MS/MS method; type: ADME, cell-free; conditions: read-out: PPB (converted)
[11] = Apparent permeability across basolateral to apical side in human Caco2 cells at 10 uM after 1 hr by LC-MS method; conditions: Caco-2
[12] = Protein binding in rat plasma at 10 uM after 6 hrs by LC-MS/MS method; type: ADME, cell-free; conditions: read-out: PPB (converted)
[13] = Protein binding in dog plasma at 10 uM after 6 hrs by LC-MS/MS method; type: ADME, cell-free, Canis lupus familiaris; conditions: read-out: PPB (converted)
physchem [14] = conditions: pH 7.4
[15] = Oral bioavailability in Sprague-Dawley rat at 3 mg/kg; type: ADME, organism-based; conditions: in vivo
[16] = Intrinsic clearance in rat hepatocytes assessed per 10^6 cells at 1 uM after 10 to 90 mins by LC-MS/MS method; type: ADME, cell-based, Hepatocyte
[17] = Propionaldehyde reactivity assessed as half life of the compound at pH 7.4 by LC-UV method; type: physicochemical
[18] = Volume of distribution at steady state in Han Wistar rat at 1 mg/kg, iv and 3 mg/kg, po; type: ADME, organism-based; conditions: in vivo, read-out: Vdss
In short: (§1)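 Han Wistar rat PK with 1 mg/kg iv and 3 mg/kg po doses, both in pH3 buffer. Clearance is given in ml/min/kg, Vss in L/kg and t1/2 in h.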

[19] = molecular target: Voltage-gated inwardly rectifying potassium channel KCNH2 (Homo sapiens, UniProt Q12809)
Sequence of Voltage-gated inwardly rectifying potassium channel KCNH2 (Q12809 whole entry): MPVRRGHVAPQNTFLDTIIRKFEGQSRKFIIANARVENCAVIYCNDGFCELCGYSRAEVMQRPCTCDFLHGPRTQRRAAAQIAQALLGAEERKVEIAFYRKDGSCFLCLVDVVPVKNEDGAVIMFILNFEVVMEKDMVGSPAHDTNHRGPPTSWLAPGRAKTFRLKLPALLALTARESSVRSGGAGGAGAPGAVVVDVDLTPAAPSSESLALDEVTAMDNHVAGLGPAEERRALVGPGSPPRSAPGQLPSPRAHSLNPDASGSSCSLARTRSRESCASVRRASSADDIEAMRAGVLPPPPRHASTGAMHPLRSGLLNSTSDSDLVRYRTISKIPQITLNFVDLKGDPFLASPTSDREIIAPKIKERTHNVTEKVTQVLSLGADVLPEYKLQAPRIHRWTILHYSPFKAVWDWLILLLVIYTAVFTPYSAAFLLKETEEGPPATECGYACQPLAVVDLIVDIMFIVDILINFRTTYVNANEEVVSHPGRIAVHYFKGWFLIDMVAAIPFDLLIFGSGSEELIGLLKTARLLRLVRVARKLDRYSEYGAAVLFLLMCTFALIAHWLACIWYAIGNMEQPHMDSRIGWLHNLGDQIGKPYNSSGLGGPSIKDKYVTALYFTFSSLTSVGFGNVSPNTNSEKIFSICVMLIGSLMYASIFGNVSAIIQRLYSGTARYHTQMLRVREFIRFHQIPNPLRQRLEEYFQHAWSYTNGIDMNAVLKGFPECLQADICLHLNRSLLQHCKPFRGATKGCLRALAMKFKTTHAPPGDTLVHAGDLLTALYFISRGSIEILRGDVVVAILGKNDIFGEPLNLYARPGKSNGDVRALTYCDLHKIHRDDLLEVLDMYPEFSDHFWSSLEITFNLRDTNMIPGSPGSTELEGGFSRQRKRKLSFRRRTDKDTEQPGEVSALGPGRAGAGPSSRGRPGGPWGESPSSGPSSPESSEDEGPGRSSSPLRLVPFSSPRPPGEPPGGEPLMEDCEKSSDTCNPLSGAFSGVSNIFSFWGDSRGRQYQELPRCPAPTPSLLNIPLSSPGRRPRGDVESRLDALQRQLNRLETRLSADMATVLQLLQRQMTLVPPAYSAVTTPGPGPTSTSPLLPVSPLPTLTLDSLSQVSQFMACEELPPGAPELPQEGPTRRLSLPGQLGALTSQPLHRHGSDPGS

[20] = Half life in Han Wistar rat at 1 mg/kg, iv and 3 mg/kg, po; type: ADME, organism-based; conditions: in vivo
In short: as §1

[21] = Volume of distribution at steady state in Beagle dog at 1 mg/kg, iv and 2 mg/kg, po; type: ADME, organism-based, Canis lupus familiaris; conditions: in vivo, read-out: Vdss
[22] = Clearance in Han Wistar rat at 1 mg/kg, iv and 3 mg/kg, po; type: ADME, organism-based; conditions: in vivo
In short: as §1

[23] = Oral bioavailability in Han Wistar rat at 3 mg/kg; type: ADME, organism-based; conditions: in vivo
In short: as §1

[24] = Efflux ratio of apparent permeability across basolateral to apical over apical to basolateral side in human Caco2 cells at 10 uM after 1 hr by LC-MS method; conditions: Caco-2
[25] = Oral bioavailability in Beagle dog at 2 mg/kg; type: ADME, organism-based, Canis lupus familiaris; conditions: in vivo
[26] = Intrinsic clearance in dog hepatocytes assessed per 10^6 cells at 1 uM after 10 to 90 mins by LC-MS/MS method; type: ADME, cell-based, Canis lupus familiaris, Hepatocyte
[27] = Half life in Beagle dog at 1 mg/kg, iv and 2 mg/kg, po; type: ADME, organism-based, Canis lupus familiaris; conditions: in vivo
[28] = Clearance in Beagle dog at 1 mg/kg, iv and 2 mg/kg, po; type: ADME, organism-based, Canis lupus familiaris; conditions: in vivo

Compound: N#C[C@H](Cc1ccc(-c2ccc3oc(=O)n(CC(F)F)c3c2)cc1)NC(=O)[C@@H]1CNCCCO1
half-life [4]: 7 h
microsomal CLint at 1 µM [5]: < 14 µL/min/mg
clearance [6]: 4 mL/min/kg
Vd [7]: 2 L/kg
logD at 10 µM (physchem [1]): 1
Papp A→B at 1 h, 10 µM [8]: 8 ×10⁻⁶ cm/s
intrinsic clearance (CLint) [9]: 5 µL/min/10^6 cells
fraction unbound at 6 h, 10 µM [10]: 0.07
IC50 (Dipeptidyl peptidase 1 [2]): 6.31 nM
Papp B→A at 1 h, 10 µM [11]: 80 ×10⁻⁶ cm/s
fraction unbound at 6 h, 10 µM [12]: 0.06
fraction unbound at 6 h, 10 µM [13]: 0.15
solubility kinetic at 2 h (physchem [14]; buffer): 190 µM (≈ 89.4 µg/mL)
bioavailability [15]: 29%
CLH [16]: < 3.5 µL/min/10^6 cells
IC50 (Dipeptidyl peptidase 1 [3]): 6.31 nM
half-life [17]: > 50 h

Compound: N#C[C@H](Cc1ccc(-c2ncc(C(F)(F)F)cn2)cc1)NC(=O)[C@@H]1CNCCCO1
logD at 10 µM (physchem [1]): 1.1
IC50 (Dipeptidyl peptidase 1 [2]): 200 nM
IC50 (Dipeptidyl peptidase 1 [3]): 200 nM

Compound: N#Cc1ccc(-c2ccc(C[C@@H](C#N)NC(=O)[C@@H]3CNCCCO3)cc2)cc1
Vd [18]: 2 L/kg
microsomal CLint at 1 µM [5]: 9.5 µL/min/mg
logD at 10 µM (physchem [1]): 1.1
Papp A→B at 1 h, 10 µM [8]: 19 ×10⁻⁶ cm/s
intrinsic clearance (CLint) [9]: < 3.5 µL/min/10^6 cells
IC50 [19]: 17000 nM
fraction unbound at 6 h, 10 µM [10]: 0.09
half-life [20]: 6.2 h
IC50 (Dipeptidyl peptidase 1 [2]): 39.8 nM
Papp B→A at 1 h, 10 µM [11]: 45 ×10⁻⁶ cm/s
Vd [21]: 3.9 L/kg
fraction unbound at 6 h, 10 µM [12]: 0.24
clearance [22]: 3.8 mL/min/kg
fraction unbound at 6 h, 10 µM [13]: 0.25
solubility kinetic at 2 h (physchem [14]; phosphate buffered saline): 170 µM (≈ 63.7 µg/mL)
bioavailability [23]: 25%
efflux ratio at 1 h, 10 µM [24]: 2.4
bioavailability [25]: 71%
CLH [26]: < 4 µL/min/10^6 cells
half-life [27]: 10.7 h
CLH [16]: < 3.5 µL/min/10^6 cells
IC50 (Dipeptidyl peptidase 1 [3]): 31.6 nM
half-life [17]: > 50 h
clearance [28]: 4.1 mL/min/kg

Compound: N#C[C@H](Cc1ccc(-c2ccc3scnc3c2)cc1)NC(=O)[C@@H]1CNCCCO1
logD at 10 µM (physchem [1]): 1.5
IC50 (Dipeptidyl peptidase 1 [2]): 63.1 nM

Compound: N#Cc1cccc(-c2ccc(C[C@@H](C#N)NC(=O)C3CCCCC3N)cc2)c1 (stereo partly specified)
IC50 (Dipeptidyl peptidase 1 [2]): 1000 nM

Compound: N#Cc1ccc(-c2ccc(C[C@@H](C#N)NC(=O)[C@@H]3CCC[C@@H]3N)cc2)cc1
IC50 (Dipeptidyl peptidase 1 [2]): 1000 nM
IC50 (Dipeptidyl peptidase 1 [3]): 1260 nM
half-life [17]: > 50 h

Compound: N#Cc1ccc(-c2ccc(C[C@@H](C#N)NC(=O)[C@H]3CCCC[C@H]3N)cc2)cc1
IC50 (Dipeptidyl peptidase 1 [2]): > 10000 nM
half-life [17]: > 50 h

Compound: N#Cc1ccc(-c2ccc(C[C@@H](C#N)NC(=O)[C@@H]3CCCNC3)cc2)cc1
logD at 10 µM (physchem [1]): 0.6
IC50 (Dipeptidyl peptidase 1 [2]): > 10000 nM

Second part, led by results:

logD at 10 µM (physchem [1]): 1.4
IC50 (Dipeptidyl peptidase 1 [2]): 15.8 nM
IC50 (Dipeptidyl peptidase 1 [3]): 15.8 nM
Compound: CN1C(=O)C(F)(F)c2ccc(-c3ccc(C[C@@H](C#N)NC(=O)[C@@H]4CNCCCO4)cc3)cc21

logD at 10 µM (physchem [1]): 1.1
IC50 (Dipeptidyl peptidase 1 [3]): 12.6 nM
Compound: CN1C(=O)COc2ccc(-c3ccc(C[C@@H](C#N)NC(=O)[C@@H]4CNCCCO4)cc3)cc21

half-life [17]: < 1 h
Compound: N#Cc1ccc(-c2ccc(C[C@@H](C#N)NC(=O)C3(N)CCOCC3)cc2)cc1

logD at 10 µM (physchem [1]): 1.1
IC50 (Dipeptidyl peptidase 1 [2]): 12.6 nM
IC50 (Dipeptidyl peptidase 1 [3]): 12.6 nM
Compound: Cn1c(=O)ccc2ccc(-c3ccc(C[C@@H](C#N)NC(=O)[C@@H]4CNCCCO4)cc3)cc21

IC50 (Dipeptidyl peptidase 1 [2]): 501 nM
IC50 (Dipeptidyl peptidase 1 [3]): 398 nM
half-life [17]: > 50 h
Compound: N#Cc1ccc(-c2ccc(C[C@@H](C#N)NC(=O)[C@H]3CCCC[C@@H]3N)cc2)cc1

half-life [4]: 8 h
microsomal CLint at 1 µM [5]: < 14 µL/min/mg
clearance [6]: 1 mL/min/kg
Vd [7]: 0.5 L/kg
logD at 10 µM (physchem [1]): 1.5
Papp A→B at 1 h, 10 µM [8]: 13 ×10⁻⁶ cm/s
intrinsic clearance (CLint) [9]: < 3.5 µL/min/10^6 cells
fraction unbound at 6 h, 10 µM [10]: 0.08
IC50 (Dipeptidyl peptidase 1 [2]): 10 nM
Papp B→A at 1 h, 10 µM [11]: 76 ×10⁻⁶ cm/s
fraction unbound at 6 h, 10 µM [12]: 0.03
fraction unbound at 6 h, 10 µM [13]: 0.13
solubility kinetic at 2 h (physchem [14]; phosphate buffered saline): 175 µM (≈ 76 µg/mL)
efflux ratio at 1 h, 10 µM [24]: 5.9
CLH [26]: < 3.5 µL/min/10^6 cells
bioavailability [15]: 24%
CLH [16]: < 3.5 µL/min/10^6 cells
IC50 (Dipeptidyl peptidase 1 [3]): 7.94 nM
half-life [17]: > 50 h
Compound: Cc1cc(-c2ccc(C[C@@H](C#N)NC(=O)[C@@H]3CNCCCO3)cc2)cc2c1oc(=O)n2C
IC50 [19]: > 33000 nM
